The target in one test is T1, EcoFepB (Escherichia coli, UniProt P0AEL6, T297C).
T1 sequence (P0AEL6 27-318 T297C): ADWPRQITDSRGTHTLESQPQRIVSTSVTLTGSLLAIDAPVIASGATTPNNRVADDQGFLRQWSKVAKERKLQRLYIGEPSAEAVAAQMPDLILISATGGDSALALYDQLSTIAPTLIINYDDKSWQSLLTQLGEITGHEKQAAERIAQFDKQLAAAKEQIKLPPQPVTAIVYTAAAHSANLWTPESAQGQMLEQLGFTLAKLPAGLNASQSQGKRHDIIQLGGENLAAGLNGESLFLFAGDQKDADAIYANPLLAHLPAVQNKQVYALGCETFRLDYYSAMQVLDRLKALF
The experiment in a line: Fluorescence quenching binding, purified EcoFepB-FM sensor. Put shortly:
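His-tagged T297C FepB expressed from pET28 in E. coli and purified by metal affinity chromatography. Labeled with 5 μM fluorescein maleimide at pH 6.77 for 15 min, then repurified by gel filtration. Apo or ferric siderophores added at increasing concentrations, with three quenching determinations per concentration. Mean values fitted to a single-site binding model to give KD.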

Test [1] concerns the target T2, EcoFepA (Escherichia coli, UniProt P05825, A720C).
T2 sequence (P05825 23-746 A720C): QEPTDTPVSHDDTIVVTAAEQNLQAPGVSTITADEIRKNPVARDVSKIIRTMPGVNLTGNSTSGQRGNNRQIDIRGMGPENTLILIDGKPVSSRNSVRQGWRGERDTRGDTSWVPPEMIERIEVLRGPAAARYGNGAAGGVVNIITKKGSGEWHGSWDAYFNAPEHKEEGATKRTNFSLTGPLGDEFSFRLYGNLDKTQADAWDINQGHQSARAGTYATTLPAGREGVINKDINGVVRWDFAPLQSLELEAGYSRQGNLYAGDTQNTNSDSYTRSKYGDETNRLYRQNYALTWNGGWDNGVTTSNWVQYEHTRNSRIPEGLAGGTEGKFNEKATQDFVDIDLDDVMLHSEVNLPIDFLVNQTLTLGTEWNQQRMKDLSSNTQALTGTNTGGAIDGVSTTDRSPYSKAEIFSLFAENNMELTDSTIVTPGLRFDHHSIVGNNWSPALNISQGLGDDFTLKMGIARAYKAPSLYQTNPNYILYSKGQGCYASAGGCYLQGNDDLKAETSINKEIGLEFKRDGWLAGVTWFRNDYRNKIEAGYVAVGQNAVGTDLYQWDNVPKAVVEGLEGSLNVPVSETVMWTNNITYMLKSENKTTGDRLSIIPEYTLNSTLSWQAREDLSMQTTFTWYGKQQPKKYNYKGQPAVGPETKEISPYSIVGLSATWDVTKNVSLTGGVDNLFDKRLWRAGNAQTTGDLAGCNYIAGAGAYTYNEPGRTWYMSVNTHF
Nature of the test: Fluorescence quenching binding, EcoFepA-FM sensor.

The test system of a further test is AbaPirA. Nature of the test: Fluorescence quenching binding, AbaPirA-FM sensor. Also noted: species or system Acinetobacter baumannii. Put shortly:
(§1)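 Cys-mutant receptor made in E. coli hosts (entA, tonB+ or ΔtonB) grown in iron-deficient MOPS at 37 °C to late exponential phase. Cells washed in 50 mM NaHPO₄ pH 6.7, labeled in situ with 5 μM fluorescein maleimide for 15 min at 37 °C, quenched with 100 μM β-mercaptoethanol, then resuspended in PBS + 0.2% glucose. Binding used 2.5 × 10⁷ cells in 2 ml, stirred at 37 °C. Iron complex added stepwise; 520 nm emission quenching read in triplicate; 1-F/F₀ vs [ligand] fitted to single-site model for KD.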

The target in test [2] is T3, KpnIroN (Klebsiella pneumoniae, UniProt A0ACD7U953, T234C).
T3 sequence (A0ACD7U953 25-724 T234C): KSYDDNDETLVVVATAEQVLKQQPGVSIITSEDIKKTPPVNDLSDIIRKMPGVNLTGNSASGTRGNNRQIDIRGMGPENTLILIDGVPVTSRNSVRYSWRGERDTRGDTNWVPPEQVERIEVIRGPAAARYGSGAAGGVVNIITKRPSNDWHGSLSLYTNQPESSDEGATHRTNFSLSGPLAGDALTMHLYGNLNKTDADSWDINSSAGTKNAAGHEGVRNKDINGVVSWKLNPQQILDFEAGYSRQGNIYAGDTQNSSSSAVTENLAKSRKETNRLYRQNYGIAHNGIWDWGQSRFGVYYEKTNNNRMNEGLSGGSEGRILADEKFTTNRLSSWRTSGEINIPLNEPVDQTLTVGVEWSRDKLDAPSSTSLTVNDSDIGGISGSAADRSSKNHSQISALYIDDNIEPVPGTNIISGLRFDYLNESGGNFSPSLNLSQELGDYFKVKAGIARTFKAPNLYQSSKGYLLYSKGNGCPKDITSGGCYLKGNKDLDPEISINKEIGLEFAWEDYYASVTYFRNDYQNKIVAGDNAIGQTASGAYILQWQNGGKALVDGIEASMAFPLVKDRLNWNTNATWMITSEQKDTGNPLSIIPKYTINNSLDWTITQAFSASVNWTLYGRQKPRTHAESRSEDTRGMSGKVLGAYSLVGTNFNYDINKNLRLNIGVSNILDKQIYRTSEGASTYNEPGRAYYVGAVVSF
Nature of the test: Fluorescence quenching binding, KpnIroN-FM sensor. In a few lines:
as §1

A further test relates to AbaFepA. The test is classed as binding, Acinetobacter baumannii.
In the next test the test system is EcoCir. Nature of the test: Fluorescence quenching binding, EcoCir-FM sensor. Set-up: species or system Escherichia coli. Put shortly:
as §1

Another test concerns AbaPiuA. The experiment in a line: Fluorescence quenching binding, AbaPiuA-FM sensor. Also noted: species or system Acinetobacter baumannii. In a few lines:
as §1

In a further test the test system is EcoFiu. The experiment in a line: Fluorescence quenching binding, EcoFiu-FM sensor. Set-up: species or system Escherichia coli. Put shortly:
as §1

The next test has as its target T4, EcoIutA (Escherichia coli, UniProt B7LI14, T574C).
T4 sequence (B7LI14 26-733 T574C): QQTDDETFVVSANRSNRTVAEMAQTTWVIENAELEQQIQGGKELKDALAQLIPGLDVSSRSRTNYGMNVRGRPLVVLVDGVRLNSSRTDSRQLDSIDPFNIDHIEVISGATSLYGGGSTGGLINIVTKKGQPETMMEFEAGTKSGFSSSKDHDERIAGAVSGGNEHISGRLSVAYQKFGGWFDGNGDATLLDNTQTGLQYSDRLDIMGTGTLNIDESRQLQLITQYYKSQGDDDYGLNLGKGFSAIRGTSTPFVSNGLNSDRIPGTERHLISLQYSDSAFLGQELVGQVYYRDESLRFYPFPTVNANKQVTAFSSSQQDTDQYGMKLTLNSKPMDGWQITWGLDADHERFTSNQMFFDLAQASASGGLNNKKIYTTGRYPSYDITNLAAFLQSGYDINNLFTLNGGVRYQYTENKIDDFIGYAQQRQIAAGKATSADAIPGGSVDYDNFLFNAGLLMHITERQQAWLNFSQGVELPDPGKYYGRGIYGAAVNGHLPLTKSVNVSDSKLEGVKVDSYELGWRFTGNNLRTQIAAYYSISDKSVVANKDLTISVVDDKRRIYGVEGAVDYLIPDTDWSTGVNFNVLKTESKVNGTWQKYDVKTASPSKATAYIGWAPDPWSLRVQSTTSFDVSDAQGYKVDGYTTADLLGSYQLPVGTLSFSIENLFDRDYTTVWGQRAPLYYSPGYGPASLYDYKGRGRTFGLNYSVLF
Nature of the test: Fluorescence quenching binding, EcoIutA-FM sensor.

In test [3] the target is human siderocalin (HsaSCN) (Homo sapiens, UniProt P80188, Q148C). Nature of the test: Fluorescence quenching binding, purified HsaSCN-FM sensor. Conditions: HsaSCN-FM (Q128C), purified protein.
human siderocalin (HsaSCN), sequence (P80188 21-198 Q148C): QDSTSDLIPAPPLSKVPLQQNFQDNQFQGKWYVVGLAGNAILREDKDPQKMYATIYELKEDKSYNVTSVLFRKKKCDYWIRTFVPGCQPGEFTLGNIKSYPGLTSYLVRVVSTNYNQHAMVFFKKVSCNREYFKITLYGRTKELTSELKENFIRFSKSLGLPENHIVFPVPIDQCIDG
The target of another test is T5, PaeFpvA (Pseudomonas aeruginosa, UniProt P48632, T660C).
T5 sequence (P48632 44-815 T660C): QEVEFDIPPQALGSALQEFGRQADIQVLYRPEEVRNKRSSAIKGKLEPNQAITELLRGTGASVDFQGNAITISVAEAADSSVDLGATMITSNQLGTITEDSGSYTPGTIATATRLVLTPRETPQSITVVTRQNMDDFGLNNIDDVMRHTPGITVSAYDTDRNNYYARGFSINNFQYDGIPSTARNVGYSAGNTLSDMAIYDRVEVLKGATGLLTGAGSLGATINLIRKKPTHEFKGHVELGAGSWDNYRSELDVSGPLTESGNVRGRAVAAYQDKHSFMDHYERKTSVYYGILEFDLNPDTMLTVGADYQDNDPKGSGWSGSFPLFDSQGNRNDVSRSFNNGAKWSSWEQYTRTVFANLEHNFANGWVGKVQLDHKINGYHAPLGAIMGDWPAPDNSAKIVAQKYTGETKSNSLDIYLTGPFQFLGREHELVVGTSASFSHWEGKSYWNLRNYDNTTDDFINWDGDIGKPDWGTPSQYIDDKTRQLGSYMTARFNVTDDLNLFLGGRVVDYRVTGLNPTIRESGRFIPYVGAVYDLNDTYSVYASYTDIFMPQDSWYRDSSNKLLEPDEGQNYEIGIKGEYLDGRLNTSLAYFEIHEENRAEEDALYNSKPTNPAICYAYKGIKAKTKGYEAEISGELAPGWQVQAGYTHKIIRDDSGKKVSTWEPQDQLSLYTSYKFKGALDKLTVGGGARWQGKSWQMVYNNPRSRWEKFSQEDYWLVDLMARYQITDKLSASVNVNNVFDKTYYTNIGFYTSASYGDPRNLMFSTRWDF
The experiment in a line: Fluorescence quenching binding, PaeFpvA-FM sensor. Put shortly:
as §1

Test [4] deals with T2, EcoFepA. The conditions noted are these: cited from earlier work.
Test [5] concerns Iron-deficient Gram-negative bacteria, with maximally expressed chromosomal FepA. The conditions noted are these: cited from earlier work.
Test [6] addresses T3, KpnIroN. Conditions: cited from earlier work.
The target in another test is KpnFyuA (Klebsiella pneumoniae, UniProt A4GZD6, S653C). Nature of the test: Fluorescence quenching binding, KpnFyuA-FM sensor. The conditions noted are these: 50% quenching.

Values joined by “and” are separate entries in the source; they are usually repeats but may differ in a detail not shown here. Identical values can stand only once. Like-named read-outs stand apart in the source and are kept apart here. Square brackets hold non-standard residues; d marks the D form. Peptide text beside a SMILES is read from it. Orn(N5-OH,N5-Ac) = CC(=O)N(O)CCC[C@H](N)C(=O)O

As usually defined, the Kd is the concentration at which binding is half-saturated.

For `O=C(N[C@H]1COC(=O)[C@@H](NC(=O)c2cccc(O)c2O)COC(=O)[C@@H](NC(=O)c2cccc(O)c2O)COC1=O)c1cccc(O)c1O` [Ent, enterobactin], the “binding (in words)” value at EcoFepB is reported as “bound”. Moreover, the Kd at EcoFepA [1] was found to be 27 nM.
For the molecule `CC(C)(O/N=C(\C(=O)N[C@@H]1C(=O)N2C(C(=O)[O-])=C(C[N+]3(CCNC(=O)c4ccc(O)c(O)c4Cl)CCCC3)CS[C@H]12)c1csc(N)n1)C(=O)O` [FDC, cefidericol], the “binding (in words)” value in the test on AbaPirA, at KpnIroN [2], in the test with AbaFepA, in the test with EcoCir, in the test with AbaPiuA and in the test with EcoFiu was “bound” each time.
Take `CC(=O)N([O-])CCC[C@@H]1NC(=O)CNC(=O)CNC(=O)CNC(=O)[C@H](CCCN([O-])C(C)=O)NC(=O)[C@H](CCCN([O-])C(C)=O)NC1=O.[Fe+3]` [Fc, ferrichrome] (cyclo(GGG[Orn(N5-OH,N5-Ac)][Orn(N5-OH,N5-Ac)][Orn(N5-OH,N5-Ac)])): on EcoIutA, the “binding (in words)” value is given as “did not measurably bind”. Further, binding in test [3] was characterised by a dissociation constant (Kd) of 110 nM.
For the molecule `CC(=O)N(O)CCCC[C@H](NC(=O)CC(O)(CC(=O)N[C@@H](CCCCN(O)C(C)=O)C(=O)O)C(=O)O)C(=O)O.[Fe+3]` [FeAbn, ferric aerobactin], at EcoIutA (EcoIutA-FM sensor, fluorescence quenching), the Kd turned out to be 6 nM.
Consider `O=C(O)c1cccc(O)c1O.[Fe+3]` [FeDHB], for which the “binding (in words)” value at EcoFepB is listed as “bound”; on PaeFpvA it was “weakly bound”; in the test with EcoFiu, “did not bind”. For the same molecule, the affinity in test [3], expressed as Kd, was 330 nM.
On to `O=C(N[C@H]1COC(=O)[C@@H](NC(=O)c2cccc(O)c2O)COC(=O)[C@@H](NC(=O)c2cccc(O)c2O)COC1=O)c1cccc(O)c1O.[Fe+3]` [FeEnt, ferric enterobactin], for which the Kd was 43000 nM on EcoFepB (EcoFepB-FM (T297C), purified protein); 0.1 to 0.4 nM on EcoFepA [4] (ref 53, 68, 69, 70); 0.4 nM at EcoFepA [4] (ref 53); 10 to 12 nM in test [3]; ~25 nM and 17 nM on AbaFepA (AbaFepA-FM sensor, fluorescence quenching); 0.4 nM on KpnIroN [6]. In addition, at EcoFepB (FeEnt, EcoFepB-FM vs EcoFepA), the “fold less affinity than EcoFepA” value was “about 100 fold”. Further, the transport rate in test [5] is listed as approximately 50 pmol/10^9 cells/min. Further, the “binding (in words)” value with EcoCir is “bound”; at PaeFpvA it was “weakly bound”; in the test with EcoFiu, “bound”. At EcoFepA [1] (EcoFepA-FM), the “fold higher affinity for FeEnt than for FeGEnt” value was approximately 300 fold.
Take `CC(C)(C1=N[C@@](C)(C(=O)O)CS1)[C@H](O)[C@@H]1CS[C@H]([C@H]2CSC(c3ccccc3O)=N2)N1.[Fe+3]` [FeYbt]: the results for the Kd (on KpnFyuA; in test [3]) were 1 nM and 11000 nM, respectively.
